Activity calls are given as the source filed them. No cut-off for these calls is given here.
Legend:
Candida albicans [1] = test: Antifungal activity against Candida albicans ATCC 10231 assessed as inhibition of microbial growth by NCCLS protocol based method; assay type: functional
How it was run: (§1)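 Broth MIC50 determined following NCCLS guidelines in Sabouraud medium, with fungal suspension in 24-well format. Compound tested at 0.0625, 0.125, 0.5, 1, 2, 4, 8 and 16 μg/mL. Plates cultured statically at 35 °C. MIC50 is the lowest concentration giving 50% growth inhibition. Naftifine and fluconazole served as positive controls.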

Nakaseomyces glabratus = test: Antifungal activity against Candida glabrata ATCC 0001 assessed as inhibition of microbial growth by NCCLS protocol based method; assay type: functional; how it was run: as §1
Pichia kudriavzevii = test: Antifungal activity against Candida krusei ATCC 6258 assessed as inhibition of microbial growth by NCCLS protocol based method; assay type: functional; how it was run: as §1
Candida tropicalis = test: Antifungal activity against Candida tropicalis ATCC 1369 assessed as inhibition of microbial growth by NCCLS protocol based method; assay type: functional; how it was run: as §1
Aspergillus fumigatus = test: Antifungal activity against Aspergillus fumigatus KM8001 assessed as inhibition of microbial growth by NCCLS protocol based method; assay type: functional; how it was run: as §1
Candida albicans [2] = test: Antifungal activity against fluconazole-resistant Candida albicans 17# assessed as inhibition of microbial growth by NCCLS protocol based method; assay type: functional
Candida albicans [3] = test: Antifungal activity against fluconazole-resistant Candida albicans CaR assessed as inhibition of microbial growth by NCCLS protocol based method; assay type: functional
Candida albicans [4] = test: Antifungal activity against fluconazole-resistant Candida albicans 632 assessed as inhibition of microbial growth by NCCLS protocol based method; assay type: functional
Candida albicans [5] = test: Antifungal activity against fluconazole-resistant Candida albicans 901 assessed as inhibition of microbial growth by NCCLS protocol based method; assay type: functional
Candida albicans [6] = test: Antifungal activity against fluconazole-resistant Candida albicans 904 assessed as inhibition of microbial growth by NCCLS protocol based method; assay type: functional
Candida albicans [7] = test: Antifungal activity against Candida albicans ATCC SC5314 assessed as decrease in fungal cell density at 10 nM/mL by polarizing microscopy; assay type: functional, organism-based; settings: dose 10.0 nmol/ml
How it was run: (§2)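 C. albicans ATCC SC5314 observed by polarizing microscopy over treatment time. Untreated, fluconazole- and naftifine-treated control groups were included. Cell density, dividing cells and cell fracture were assessed, with cell counts taken per field.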

Candida albicans [8] = test: Antifungal activity against Candida albicans ATCC SC5314 assessed as reduction in cell division at 10 nM/mL by polarizing microscopy; assay type: functional, organism-based; settings: dose 10.0 nmol/ml; how it was run: as §2
Candida albicans [9] = test: Antifungal activity against Candida albicans ATCC SC5314 assessed as induction of cell fracture at 10 nM/mL by polarizing microscopy; assay type: functional, organism-based; settings: dose 10.0 nmol/ml; how it was run: as §2
[10] = biological target: T1, Lanosterol 14-alpha demethylase (Candida albicans (strain SC5314 / ATCC MYA-2876) (Yeast), UniProt P10613); test: Inhibition of CYP51 in Candida albicans ATCC SC5314 assessed as ergosterol level at 0.125 ug/ml incubated for 48 hrs by LC/MS analysis (reference value: 95.1 %); set-up: scale not given: the % may be the effect or the level left; settings: candida albicans sc5314, 48 h, at 0.125 µg/mL
T1 sequence (P10613 whole entry): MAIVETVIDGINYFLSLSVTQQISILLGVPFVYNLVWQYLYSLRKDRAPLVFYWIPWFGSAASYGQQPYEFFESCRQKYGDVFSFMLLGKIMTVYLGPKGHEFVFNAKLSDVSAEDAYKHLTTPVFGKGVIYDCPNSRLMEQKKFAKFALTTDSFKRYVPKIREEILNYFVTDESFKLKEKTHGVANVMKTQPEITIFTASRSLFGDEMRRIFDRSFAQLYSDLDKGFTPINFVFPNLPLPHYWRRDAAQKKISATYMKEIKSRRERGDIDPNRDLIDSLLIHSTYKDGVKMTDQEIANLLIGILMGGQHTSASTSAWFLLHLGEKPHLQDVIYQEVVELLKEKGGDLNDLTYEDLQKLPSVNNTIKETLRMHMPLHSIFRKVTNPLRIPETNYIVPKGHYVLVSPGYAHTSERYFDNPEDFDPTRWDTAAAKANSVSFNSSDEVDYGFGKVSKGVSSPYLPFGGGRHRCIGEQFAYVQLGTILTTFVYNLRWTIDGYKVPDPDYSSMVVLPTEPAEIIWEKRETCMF
How it was run: (§3)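 C. albicans ATCC SC5314 cells exposed to drug at 0.125, 0.5 or 4 μg/mL for 48 h, alongside an untreated control. Sterols were extracted and analysed by LC-MS. Ergosterol, squalene, lanosterol, eburicol and unknown sterols are each given as % of total sterols, calculated from the peak area ratio of each component.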

[11] = biological target: T1, Lanosterol 14-alpha demethylase; test: Inhibition of CYP51 in Candida albicans ATCC SC5314 assessed as ergosterol level at 0.5 ug/ml incubated for 48 hrs by LC/MS analysis (reference value: 95.1 %); set-up: scale not given: the % may be the effect or the level left; settings: candida albicans sc5314, 48 h, at 0.5 µg/mL
How it was run: (§4)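 C. albicans SC5314 cells exposed to compound (0.125, 0.5 or 4 μg/mL) for 48 h alongside untreated and naftifine/fluconazole-treated groups; sterol fraction analysed by LC-MS; each component expressed as percent of total sterols from peak area ratios.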

[12] = biological target: T1, Lanosterol 14-alpha demethylase; test: Inhibition of CYP51 in Candida albicans ATCC SC5314 assessed as ergosterol level at 4 ug/ml incubated for 48 hrs by LC/MS analysis (reference value: 95.1 %); set-up: scale not given: the % may be the effect or the level left; settings: candida albicans sc5314, 48 h, at 4 µg/mL; how it was run: as §4
[13] = biological target: T1, Lanosterol 14-alpha demethylase; test: Inhibition of CYP51 in Candida albicans ATCC SC5314 assessed as squalene level at 4 ug/ml incubated for 48 hrs by LC/MS analysis; set-up: scale not given: the % may be the effect or the level left; settings: candida albicans sc5314, 48 h, at 4 µg/mL; how it was run: as §4
[14] = biological target: T1, Lanosterol 14-alpha demethylase; test: Inhibition of CYP51 in Candida albicans ATCC SC5314 assessed as lanosterol level at 0.125 ug/ml incubated for 48 hrs by LC/MS analysis; set-up: scale not given: the % may be the effect or the level left; settings: candida albicans sc5314, 48 h, at 0.125 µg/mL; how it was run: as §3
[15] = biological target: T1, Lanosterol 14-alpha demethylase; test: Inhibition of CYP51 in Candida albicans ATCC SC5314 assessed as lanosterol level at 0.5 ug/ml incubated for 48 hrs by LC/MS analysis; set-up: scale not given: the % may be the effect or the level left; settings: candida albicans sc5314, 48 h, at 0.5 µg/mL; how it was run: as §4
[16] = biological target: T1, Lanosterol 14-alpha demethylase; test: Inhibition of CYP51 in Candida albicans ATCC SC5314 assessed as lanosterol level at 4 ug/ml incubated for 48 hrs by LC/MS analysis; set-up: scale not given: the % may be the effect or the level left; settings: candida albicans sc5314, 48 h, at 4 µg/mL; how it was run: as §4
[17] = biological target: T1, Lanosterol 14-alpha demethylase; test: Inhibition of CYP51 in Candida albicans ATCC SC5314 assessed as eburicol level at 0.125 ug/ml incubated for 48 hrs by LC/MS analysis (reference value: 1.4 %); set-up: scale not given: the % may be the effect or the level left; settings: candida albicans sc5314, 48 h, at 0.125 µg/mL; how it was run: as §3
[18] = biological target: T1, Lanosterol 14-alpha demethylase; test: Inhibition of CYP51 in Candida albicans ATCC SC5314 assessed as eburicol level at 0.5 ug/ml incubated for 48 hrs by LC/MS analysis (reference value: 1.4 %); set-up: scale not given: the % may be the effect or the level left; settings: candida albicans sc5314, 48 h, at 0.5 µg/mL; how it was run: as §4
[19] = biological target: T1, Lanosterol 14-alpha demethylase; test: Inhibition of CYP51 in Candida albicans ATCC SC5314 assessed as eburicol level at 4 ug/ml incubated for 48 hrs by LC/MS analysis (reference value: 1.4 %); set-up: scale not given: the % may be the effect or the level left; settings: candida albicans sc5314, 48 h, at 4 µg/mL; how it was run: as §4
[20] = biological target: T1, Lanosterol 14-alpha demethylase; test: Inhibition of CYP51 in Candida albicans ATCC SC5314 assessed as unknown sterol level at 0.125 ug/ml incubated for 48 hrs by LC/MS analysis; set-up: scale not given: the % may be the effect or the level left; settings: candida albicans sc5314, 48 h, at 0.125 µg/mL; how it was run: as §3
[21] = biological target: T1, Lanosterol 14-alpha demethylase; test: Inhibition of CYP51 in Candida albicans ATCC SC5314 assessed as unknown sterol level at 0.5 ug/ml incubated for 48 hrs by LC/MS analysis; set-up: scale not given: the % may be the effect or the level left; settings: candida albicans sc5314, 48 h, at 0.5 µg/mL; how it was run: as §4
[22] = biological target: T1, Lanosterol 14-alpha demethylase; test: Inhibition of CYP51 in Candida albicans ATCC SC5314 assessed as unknown sterol level at 4 ug/ml incubated for 48 hrs by LC/MS analysis; set-up: scale not given: the % may be the effect or the level left; settings: candida albicans sc5314, 48 h, at 4 µg/mL; how it was run: as §4
[23] = biological target: T1, Lanosterol 14-alpha demethylase; test: Inhibition of Candida albicans ATCC SC5314 CYP51 incubated for 30 mins by HPLC method

Compound: O=C(NC(Cn1ccnc1)C(=O)NCc1ccccc1)c1ccc2ccccc2c1 (configuration not stated)
- MIC50 (Candida albicans [1]): 0.5 µg/mL
- MIC50 (Nakaseomyces glabratus): 1 µg/mL
- MIC50 (Pichia kudriavzevii): 1 µg/mL
- MIC50 (Candida tropicalis): 0.5 µg/mL
- MIC50 (Aspergillus fumigatus): > 16 µg/mL

Compound: CN(CC(=O)NCc1cccnc1)C(=O)c1cccc2ccccc12
- MIC50 (Candida albicans [1]): 0.5 µg/mL
- MIC50 (Nakaseomyces glabratus): 2 µg/mL
- MIC50 (Pichia kudriavzevii): 0.5 µg/mL
- MIC50 (Candida tropicalis): 0.25 µg/mL
- MIC50 (Aspergillus fumigatus): > 16 µg/mL

Compound: Cc1ccc(NC(=O)C(Cn2ccnc2)NC(=O)c2ccc3ccccc3c2)cc1 (configuration not stated)
- MIC50 (Candida albicans [1]): 0.125 µg/mL
- MIC50 (Nakaseomyces glabratus): 0.25 µg/mL
- MIC50 (Pichia kudriavzevii): 0.25 µg/mL
- MIC50 (Candida tropicalis): 0.25 µg/mL
- MIC50 (Aspergillus fumigatus): 8 µg/mL

Compound: O=C(NC(Cn1ccnc1)C(=O)NC1CCCC1)c1cccc2ccccc12 (configuration not stated)
- MIC50 (Candida albicans [1]): 0.5 µg/mL
- MIC50 (Nakaseomyces glabratus): 2 µg/mL
- MIC50 (Pichia kudriavzevii): 0.5 µg/mL
- MIC50 (Candida tropicalis): 0.5 µg/mL
- MIC50 (Aspergillus fumigatus): > 16 µg/mL

Compound: OC(Cn1cncn1)(Cn1cncn1)c1ccc(F)cc1F [FLUCONAZOLE]
- MIC50 (Candida albicans [1]): 0.25 µg/mL
- MIC50 (Nakaseomyces glabratus): 0.25 µg/mL
- MIC50 (Pichia kudriavzevii): 1 µg/mL
- MIC50 (Candida tropicalis): 0.25 µg/mL
- MIC50 (Aspergillus fumigatus): > 16 µg/mL
- MIC50 (Candida albicans [2]): 8 µg/mL
- MIC50 (Candida albicans [3]): > 16 µg/mL
- MIC50 (Candida albicans [4]): 8 µg/mL
- MIC50 (Candida albicans [5]): > 16 µg/mL
- MIC50 (Candida albicans [6]): 8 µg/mL
- Activity (Candida albicans [7]): Active
- Activity (Candida albicans [8]): Active
- Activity (Candida albicans [9]): Active
- Activity [10]: 78.5%
- Activity [11]: 43.9%
- Activity [12]: 12.7%
- Activity [13]: 1.3%
- Activity [14]: 5.1%
- Activity [15]: 8.9%
- Activity [16]: 16.3%
- Activity [17]: 12.8%
- Activity [18]: 42.5%
- Activity [19]: 64.5%
- Activity [20]: 3.6%
- Activity [21]: 4.7%
- Activity [22]: 5.2%
- IC50 [23]: 116 nM

Compound: CN(CC(=O)Nc1ccncc1)C(=O)c1ccc2ccccc2c1
- MIC50 (Candida albicans [1]): 0.25 µg/mL
- MIC50 (Nakaseomyces glabratus): 0.5 µg/mL
- MIC50 (Pichia kudriavzevii): 1 µg/mL
- MIC50 (Candida tropicalis): 0.25 µg/mL
- MIC50 (Aspergillus fumigatus): 8 µg/mL

Compound: CC(NC(=O)c1ccc2ccccc2c1)C(=O)NC(Cn1ccnc1)C(=O)c1ccccc1 (configuration not stated)
- MIC50 (Candida albicans [1]): 0.25 µg/mL
- MIC50 (Nakaseomyces glabratus): 0.5 µg/mL
- MIC50 (Pichia kudriavzevii): 0.25 µg/mL
- MIC50 (Candida tropicalis): 0.125 µg/mL
- MIC50 (Aspergillus fumigatus): 8 µg/mL

Compound: O=C(NC(Cn1ccnc1)C(=O)NCc1ccccc1)c1cccc2ccccc12 (configuration not stated)
- MIC50 (Candida albicans [1]): 0.5 µg/mL
- MIC50 (Nakaseomyces glabratus): 0.5 µg/mL
- MIC50 (Pichia kudriavzevii): 1 µg/mL
- MIC50 (Candida tropicalis): 0.25 µg/mL
- MIC50 (Aspergillus fumigatus): 8 µg/mL

Compound: Cc1ccc(NC(=O)C(Cn2ccnc2)NC(=O)c2cccc3ccccc23)cc1 (configuration not stated)
- MIC50 (Candida albicans [1]): 0.25 µg/mL
- MIC50 (Nakaseomyces glabratus): 0.25 µg/mL
- MIC50 (Pichia kudriavzevii): 0.5 µg/mL
- MIC50 (Candida tropicalis): 0.5 µg/mL
- MIC50 (Aspergillus fumigatus): > 16 µg/mL

Compound: CN(CC(=O)Nc1cccnc1)C(=O)c1ccc2ccccc2c1
- MIC50 (Candida albicans [1]): 0.125 µg/mL
- MIC50 (Nakaseomyces glabratus): 0.25 µg/mL
- MIC50 (Pichia kudriavzevii): 0.25 µg/mL
- MIC50 (Candida tropicalis): 0.125 µg/mL
- MIC50 (Aspergillus fumigatus): 4 µg/mL
- MIC50 (Candida albicans [2]): 8 µg/mL
- MIC50 (Candida albicans [3]): 4 µg/mL
- MIC50 (Candida albicans [4]): > 16 µg/mL
- MIC50 (Candida albicans [5]): > 16 µg/mL
- MIC50 (Candida albicans [6]): > 16 µg/mL

Compound: CN(CC(=O)NCc1ccncc1)C(=O)c1cccc2ccccc12
- MIC50 (Candida albicans [1]): 1 µg/mL
- MIC50 (Nakaseomyces glabratus): 1 µg/mL
- MIC50 (Pichia kudriavzevii): 2 µg/mL
- MIC50 (Candida tropicalis): 0.5 µg/mL
- MIC50 (Aspergillus fumigatus): 8 µg/mL

Compound: O=C(CNC(=O)c1ccc2ccccc2c1)NC(Cn1ccnc1)C(=O)c1ccccc1 (configuration not stated)
- MIC50 (Candida albicans [1]): 0.25 µg/mL
- MIC50 (Nakaseomyces glabratus): 1 µg/mL
- MIC50 (Pichia kudriavzevii): 0.5 µg/mL
- MIC50 (Candida tropicalis): 0.25 µg/mL
- MIC50 (Aspergillus fumigatus): > 16 µg/mL

Compound: CC(C)C(NC(=O)c1ccc2ccccc2c1)C(=O)NC(Cn1ccnc1)C(=O)c1ccccc1 (configuration not stated)
- MIC50 (Candida albicans [1]): 0.5 µg/mL
- MIC50 (Nakaseomyces glabratus): 1 µg/mL
- MIC50 (Pichia kudriavzevii): 1 µg/mL
- MIC50 (Candida tropicalis): 0.5 µg/mL
- MIC50 (Aspergillus fumigatus): > 16 µg/mL
